Results: ChEMBL document CHEMBL1134348, “Novel glucocorticoid antedrugs possessing a 17beta-(gamma-lactone) ring” (J Med Chem, 2001)
Values belong to the compound of their own block, whether it stands above or below them.

Legend:
[1] = biological target: T1, Glucocorticoid receptor (Homo sapiens, UniProt P04150); experiment: Affinity for human glucocorticoid receptor
T1 sequence (P04150 whole entry): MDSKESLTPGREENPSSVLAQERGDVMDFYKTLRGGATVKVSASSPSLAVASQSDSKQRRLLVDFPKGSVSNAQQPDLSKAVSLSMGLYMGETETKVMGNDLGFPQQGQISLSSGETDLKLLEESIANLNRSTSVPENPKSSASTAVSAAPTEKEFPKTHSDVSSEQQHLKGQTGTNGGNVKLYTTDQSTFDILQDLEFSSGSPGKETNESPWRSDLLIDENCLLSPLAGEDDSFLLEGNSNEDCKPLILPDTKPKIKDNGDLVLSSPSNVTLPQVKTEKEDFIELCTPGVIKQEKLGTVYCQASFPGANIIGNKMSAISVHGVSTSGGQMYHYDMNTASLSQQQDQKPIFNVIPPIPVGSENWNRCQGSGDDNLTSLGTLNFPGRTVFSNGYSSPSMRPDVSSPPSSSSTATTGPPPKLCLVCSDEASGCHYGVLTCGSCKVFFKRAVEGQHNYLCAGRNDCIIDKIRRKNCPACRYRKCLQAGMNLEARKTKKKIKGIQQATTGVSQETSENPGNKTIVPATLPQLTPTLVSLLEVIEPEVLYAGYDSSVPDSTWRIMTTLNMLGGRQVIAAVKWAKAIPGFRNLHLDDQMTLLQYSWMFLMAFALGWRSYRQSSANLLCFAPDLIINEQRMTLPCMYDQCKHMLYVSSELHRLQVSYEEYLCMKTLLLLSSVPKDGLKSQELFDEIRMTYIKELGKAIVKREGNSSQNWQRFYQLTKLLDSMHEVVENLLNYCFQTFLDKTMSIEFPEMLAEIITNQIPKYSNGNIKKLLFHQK

[2] = (§1) % stability in human plasma after 10 minutes.; type: ADME, organism-based; details: plasma, read-out: Stability
Method in brief: (§2)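 Pooled heparinized plasma from 4 volunteers was incubated at 37 °C with test compound at a final concentration of 30 ug/mL, with DMSO-only controls. The reaction was stopped with 2 M citric acid at 10 and 60 min, with a zero-time sample. Supernatants were analysed by reversed-phase HPLC at 240 nm against an internal standard, in duplicate, and reported as % compound remaining.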

[3] = % stability in krebs buffer after 60 minutes.; type: physicochemical; details: for remaining at 1 h: Krebs buffer, read-out: Stability
Method in brief: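 Test compound, at a final concentration of 30 ug/mL, was spiked into Krebs buffer at 37 °C for 60 min, then quenched with 2 M citric acid. Supernatant was analysed by reversed-phase HPLC with UV detection at 240 nm and an internal standard, in duplicate. The read-out was % compound remaining.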

[4] = (§3) % stability in human plasma after 60 minutes.; type: ADME, organism-based; details: plasma, read-out: Stability; method in brief: as §2
[5] = half life in human plasma.; type: ADME, organism-based
Method in brief: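 Pooled heparinised plasma from 4 volunteers, stored at −20 °C; compound spiked to final 30 ug/mL at 37 °C. Half-life taken from additional time points in this incubation; reaction stopped with 2 M citric acid, samples frozen overnight and centrifuged. Supernatant analysed by reverse-phase HPLC with UV at 240 nm, internal standard dexamethasone or hydrocortisone; duplicates.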

[6] = biological target: T2, Glucocorticoid receptor (Rattus norvegicus) (UniProt P06536); experiment: Percentage reduction in thymus weight (248.99+/-23.19 mg) at 50 ug dose; type: functional
T2 sequence (whole entry): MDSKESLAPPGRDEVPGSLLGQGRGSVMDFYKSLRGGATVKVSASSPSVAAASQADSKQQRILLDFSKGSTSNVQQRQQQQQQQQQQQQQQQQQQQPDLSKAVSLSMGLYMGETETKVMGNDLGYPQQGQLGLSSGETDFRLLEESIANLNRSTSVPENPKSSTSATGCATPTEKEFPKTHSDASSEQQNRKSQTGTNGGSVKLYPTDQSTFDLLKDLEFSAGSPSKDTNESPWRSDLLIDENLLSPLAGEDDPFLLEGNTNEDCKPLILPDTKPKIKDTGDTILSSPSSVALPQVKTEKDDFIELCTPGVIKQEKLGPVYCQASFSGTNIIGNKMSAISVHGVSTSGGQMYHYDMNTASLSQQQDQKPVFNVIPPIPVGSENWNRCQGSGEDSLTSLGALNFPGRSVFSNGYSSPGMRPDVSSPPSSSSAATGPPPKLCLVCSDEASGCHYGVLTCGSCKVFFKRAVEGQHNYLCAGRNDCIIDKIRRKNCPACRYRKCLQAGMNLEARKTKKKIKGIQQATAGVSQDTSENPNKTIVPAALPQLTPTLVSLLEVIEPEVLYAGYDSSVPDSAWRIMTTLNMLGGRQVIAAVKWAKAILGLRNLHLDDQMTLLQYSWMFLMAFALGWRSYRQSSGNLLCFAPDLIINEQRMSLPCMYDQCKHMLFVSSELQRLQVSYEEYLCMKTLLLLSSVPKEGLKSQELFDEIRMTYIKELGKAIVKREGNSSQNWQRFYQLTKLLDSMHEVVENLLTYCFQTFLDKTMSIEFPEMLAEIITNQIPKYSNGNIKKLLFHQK

[7] = species on record: Homo sapiens; experiment: as §1; type: ADME, organism-based; details: 10 min; method in brief: as §2
[8] = species on record: Homo sapiens; experiment: as §3; type: ADME, organism-based; details: 1 h; method in brief: as §2
[9] = tested on: Rattus norvegicus; experiment: Inhibition of rat ear edema as percentage change in mean weight (71.65+/-2.81 mg) from control group of 72.25+/-2.24 mg at a 1.56 ug dose; type: functional
[10] = tested on: Rattus norvegicus; experiment: Inhibition of rat ear edema as percentage change in mean weight (55.94 +/- 3.31 mg) from control group of 72.25+/-2.24 mg at 6.25 ug dose; type: functional
[11] = tested on: Rattus norvegicus; experiment: Inhibition of rat ear edema as percentage change in mean weight (46.46+/-2.86 mg) from control group of 72.25+/-2.24 mg at 100 ug dose; type: functional
[12] = tested on: Rattus norvegicus; experiment: Inhibition of rat ear edema as percentage change in mean weight (54.84 +/- 2.18 mg) from control group of 72.25+/-2.24 mg at 10.00 ug dose; type: functional
[13] = tested on: Rattus norvegicus; experiment: Inhibition of rat ear edema as percentage change in mean weight (49.76+/-2.12 mg) from control group of 72.25+/-2.24 mg at 25.00 ug dose; type: functional

IC50 [1]: 289 nM
Structure (SMILES): CC1(C)O[C@@H]2CC3C4C[C@H](F)C5=CC(=O)C=C[C@]5(C)[C@@]4(F)[C@@H](O)C[C@]3(C)[C@]2(SC(CCO)C(=O)O)O1 (some centres undefined)

remaining at 10 min [2]: 100%
remaining at 1 h [3]: 100%
remaining at 1 h [4]: 100%
half-life [5]: > 240 min
Structure (SMILES): CCC[C@@H]1O[C@@H]2CC3C4C[C@H](F)C5=CC(=O)CC[C@]5(C)[C@@]4(F)[C@@H](O)C[C@]3(C)[C@]2(SCC2CCOC2=O)O1 (some centres undefined)

Stability [7]: 28%
Stability ([3]; buffer, 1 h): 99%
Stability [8]: 19%
Structure (SMILES): CCC[C@@H]1O[C@@H]2CC3C4C[C@H](F)C5=CC(=O)CC[C@]5(C)[C@@]4(F)[C@@H](O)C[C@]3(C)[C@]2(SC2COC(=O)C2)O1 (single isomer, unassigned; isomer A)

Stability [8]: 100%
Structure (SMILES): CC1(C)O[C@@H]2CC3C4C[C@H](F)C5=CC(=O)C=C[C@]5(C)[C@@]4(F)[C@@H](O)C[C@]3(C)[C@]2(CC2CCOC2=O)O1 (single isomer, unassigned; isomer A)

remaining at 10 min [2]: 19%
remaining at 1 h [3]: 100%
remaining at 1 h [4]: 7%
Structure (SMILES): CCC[C@@H]1O[C@@H]2CC3C4C[C@H](F)C5=CC(=O)C=C[C@]5(C)[C@@]4(F)[C@@H](O)C[C@]3(C)[C@]2(S[C@@H]2CCOC2=O)O1 (some centres undefined)

More lines, now with the values behind:

Structure (SMILES): CCCC1O[C@@H]2C[C@H]3[C@@H]4CCC5=CC(=O)C=C[C@]5(C)[C@H]4[C@@H](O)C[C@]3(C)[C@]2(C(=O)CO)O1 (some centres undefined)
Reduction [6]: 48%

Structure (SMILES): CCC[C@@H]1O[C@@H]2CC3C4C[C@H](F)C5=CC(=O)CC[C@]5(C)[C@@]4(F)[C@@H](O)C[C@]3(C)[C@]2(S[C@@H]2CCOC2=O)O1 (some centres undefined)
Decrease [9]: 0.83%
remaining at 10 min [2]: 19%
Decrease [10]: 22.6%
Decrease [11]: 35.7%
Decrease [12]: 24.1%
Decrease [13]: 31.1%
remaining at 1 h [3]: 91%
IC50 [1]: 6.4 nM
remaining at 1 h [4]: 0%
half-life [5]: 5 min

Structure (SMILES): CCC[C@@H]1O[C@@H]2CC3C4C[C@H](F)C5=CC(=O)CC[C@]5(C)[C@@]4(F)[C@@H](O)C[C@]3(C)[C@]2(S[C@H]2CCOC2=O)O1 (some centres undefined)
remaining at 10 min [2]: 0%
remaining at 1 h [3]: 82%
remaining at 1 h [4]: 0%

Structure (SMILES): CC1=C(SC2CCOC2=O)[C@@]2(C)C[C@H](O)[C@@]3(F)C(CCC4=CC(=O)C=C[C@@]43C)C2C1 (single isomer, unassigned; isomer B)
Stability [7]: 17%
remaining at 1 h [3]: 98%
remaining at 1 h [4]: 8%
